KCNQ1 inh = human KCNQ1 channel inhibition | P51787 | CHO-K1 KCNQ1, FluxOR thallium flux fluorescence; hits give high values | B-score at 10 µM | 1.3% of 310,000 active | AID 2642;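 active = compounds whose thallium flux B-score, printed positive for inhibition, exceeds three library SD while starting fluorescence stays within three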;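 also: channel opened by potassium depolarization with thallium stimulus after 20 min compound exposure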
Target sequence (P51787 whole entry, looked up): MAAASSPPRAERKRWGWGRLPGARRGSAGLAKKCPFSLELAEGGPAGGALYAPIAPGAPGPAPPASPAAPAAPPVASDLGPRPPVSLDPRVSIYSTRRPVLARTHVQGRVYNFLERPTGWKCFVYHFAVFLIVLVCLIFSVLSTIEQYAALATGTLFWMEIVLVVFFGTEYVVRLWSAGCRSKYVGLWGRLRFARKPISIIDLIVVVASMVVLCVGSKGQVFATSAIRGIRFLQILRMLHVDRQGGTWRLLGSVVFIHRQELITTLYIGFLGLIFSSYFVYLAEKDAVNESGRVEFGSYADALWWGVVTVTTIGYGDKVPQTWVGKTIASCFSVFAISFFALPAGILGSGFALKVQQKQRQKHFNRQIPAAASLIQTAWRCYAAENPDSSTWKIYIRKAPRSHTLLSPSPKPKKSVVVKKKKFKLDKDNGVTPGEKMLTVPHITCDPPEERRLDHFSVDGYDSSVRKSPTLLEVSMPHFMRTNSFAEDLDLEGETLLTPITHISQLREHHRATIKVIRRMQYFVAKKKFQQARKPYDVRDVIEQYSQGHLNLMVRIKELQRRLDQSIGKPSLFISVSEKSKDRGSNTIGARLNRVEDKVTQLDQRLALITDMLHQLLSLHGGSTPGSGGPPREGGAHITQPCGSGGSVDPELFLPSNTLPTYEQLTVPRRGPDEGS
KCNQ1 act = human KCNQ1 channel potentiation or activation. CHO-K1 KCNQ1, thallium flux FluxOR fluorescence; hits give high values. AID 2648. 0.35% of 310,000 active. B-score at 10 µM;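 active = fluorescence ratio B-score, a plate-corrected score, at least three library SD, with initial intensity B-score within 5 SD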
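Doses: Single concentration per compound, DMSO matched to controls | Test system: KCNQ1-transfected CHO-K1 cells | Timing: 90 min dye loading and 20 min compound exposure, both at room temperature | Measured by: Kinetic FluxOR thallium fluorescence, 10-s 1-Hz baseline, 110-s post-stimulus read | Medium: Assay buffer with matched DMSO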
Kir21 block = blocks the mouse Kir2.1 inward-rectifier potassium channel. 0.85% of 310,000 active. HEK293-Kir2.1, FluxOR thallium flux fluorescence; hits give low values. AID 1672. B-score at 10 µM;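 active = fluorescence ratio B-score at or below minus 3 SD of library scores, with starting-brightness B-score within 2 SD, cut at about -4.2 in these data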;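 also: channel flux triggered by added potassium and thallium sulfate stimulus; B-score of peak minus minimum fluorescence over baseline after thallium stimulus; more negative B-score means stronger Kir2.1 block with less thallium influx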
KCNK9 inh = blocks the human KCNK9 two-pore domain potassium channel; HEK293 KCNK9, FluxOR thallium flux fluorescence; hits give low values; Q9NPC2; B-score at 10 µM; 1.2% of 310,000 active;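 active = ratio B-score over 3 SD below the library mean, with starting fluorescence within 5 SD of its mean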;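 also: negative B-score means less thallium flux so channel inhibition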
hERG protect = compounds protecting human hERG from proarrhythmic drug block | Q12809 | CHO-hERG, FluxOR thallium flux, dofetilide IC70 present | activation (rescue from dofetilide block), less the hit threshold, % at 10 µM | 0.51% of 310,000 active | AID 1511;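 active = activation above the mean of controls blocked by dofetilide plus 5 SD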;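 also: thallium influx through hERG after potassium depolarization seen as dye fluorescence rise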
KCNK3 inh = human KCNK3 channel inhibition, primary screen; O14649; CHO-KCNK3 thallium flux, FluxOR fluorescence; hits give low values; B-score at 10 µM; 0.84% of 340,000 active; AID 602410;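 active = B-score under library mean minus 4 SD, starting fluorescence ratio at most library mean plus 5 SD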;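 also: more negative B-score means stronger inhibition of thallium flux through KCNK3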
KCNK9 block conf = confirmation of human KCNK9 potassium channel inhibitors. AID 492992. inhibition, % at 10 µM. 43% of 4,900 active. shares compounds with KCNK9 inh. HEK293 KCNK9 cells, FluxOR thallium flux fluorescence;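 active = thallium signal inhibited by more than 5 SD of the compound-free buffer control wells, on both duplicate plates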;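 also: 0% = assay buffer control wells without compound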
Kir2-1 spec = mouse Kir2.1 off-target activity of KCNK9 modulators | shares compounds with KCNK9 inh | Kir2.1 cells, FluxOR thallium flux fluorescence | inhibition, % at 10 µM | 4% of 4,900 active;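 active = thallium signal drop more than 5 SD beyond the mean of the no-compound control wells, seen in both duplicate plates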;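 also: signal is fluorescence rise after thallium addition divided by baseline fluorescence; plate controls were assay buffer only for no effect and full block by chlorpromazine control for full effect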
KCNK9 uninduced = second counter-screen for KCNK9 modulators: effect in non-induced cells. inhibition, % at 10 µM. shares compounds with KCNK9 inh. 40% of 4,900 active. non-induced KCNK9-HEK293, FluxOR thallium flux;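 active = thallium signal drop beyond 5 SD of the untreated control mean, on both duplicate plates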;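 also: plate controls were buffer only IC0 wells for no effect and SID17386958 at its maximal inhibitory level for full effect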
Starred values were filed as active, the others as inactive. Rows were chosen to be rich in hits. Some 3.7% of all compounds tested hit in one or more screens of this group.

What do the screens show for `COc1cc(C)ccc1OCCOCCOc1c(C)cc(C)cc1Br`?
KCNQ1 inh: inactive; KCNQ1 act: inactive; Kir21 block: 0.01; KCNK9 inh: inactive; hERG protect: -10.9; KCNK3 inh: inactive; KCNK9 block conf: inactive; Kir2-1 spec: inactive; KCNK9 uninduced: inactive

Results for Cc1ccc(C(=O)c2c(NC(=O)c3ccccc3C)sc(C)c2C)cc1 ?
KCNQ1 inh: inactive; KCNQ1 act: inactive; Kir21 block: -0.29; KCNK9 inh: inactive; hERG protect: -10.3; KCNK3 inh: inactive; KCNK9 block conf: inactive; Kir2-1 spec: inactive; KCNK9 uninduced: inactive

How did CCN(c1ccccc1)S(=O)(=O)c1cccc(C(=O)OCC(=O)Nc2ccc(NC(C)=O)cc2)c1 do in these assays?
KCNK3 inh: inactive

How did COc1ccccc1NS(=O)(=O)c1cc(NC(=O)C(C)C)ccc1N1CCCCC1 do in these assays?
KCNQ1 inh: inactive; KCNQ1 act: inactive; Kir21 block: 0.79; KCNK9 inh: -10.8*; hERG protect: -4.2; KCNK3 inh: inactive; KCNK9 block conf: 52.5%*; Kir2-1 spec: inactive; KCNK9 uninduced: 35.0%*

What do the screens show for `CCOc1ccccc1N1CCN(C/C=C/c2ccc(N(C)C)cc2)CC1`?
KCNQ1 inh: inactive; KCNQ1 act: inactive; Kir21 block: -1.85; KCNK9 inh: inactive; hERG protect: -9.4; KCNK3 inh: inactive; KCNK9 block conf: inactive; Kir2-1 spec: inactive; KCNK9 uninduced: inactive

What do the screens show for `CCC1CN(C(=O)NCc2ccccc2)c2ccccc2O1` (centres undefined)?
KCNQ1 inh: inactive; KCNQ1 act: inactive; Kir21 block: 0.23; KCNK9 inh: inactive; hERG protect: -2.8; KCNK3 inh: inactive

How did CSc1ccc(CN(C)CC(=O)NC(=O)NC(C)(C)C)cc1 do in these assays?
KCNQ1 inh: inactive; KCNQ1 act: inactive; Kir21 block: -1.18; KCNK9 inh: inactive; hERG protect: -9.5; KCNK3 inh: inactive; KCNK9 block conf: inactive; Kir2-1 spec: inactive; KCNK9 uninduced: inactive

How did C=CCC1(CC=C)CCCN1C(=O)CC1C(=O)NCCN1Cc1cccc(OC)c1OC (centres undefined) do in these assays?
KCNQ1 inh: inactive; KCNQ1 act: inactive; Kir21 block: 1.6; KCNK9 inh: inactive; hERG protect: -7.1; KCNK3 inh: inactive

How did S=C(NCc1cccnc1)Nc1ccc(Oc2ccc(Cl)cc2)cc1 do in these assays?
KCNQ1 inh: inactive; KCNQ1 act: inactive; Kir21 block: 0.91; KCNK9 inh: inactive; hERG protect: -7.9; KCNK3 inh: inactive

What do the screens show for `C=CCc1ccc(OCCOc2cccc3ccc(C)nc23)c(OC)c1`?
KCNQ1 inh: inactive; KCNQ1 act: inactive; Kir21 block: -0.1; KCNK9 inh: inactive; hERG protect: -9.1; KCNK3 inh: inactive; KCNK9 block conf: inactive; Kir2-1 spec: inactive; KCNK9 uninduced: inactive

How did O=C(c1ccc(F)c(S(=O)(=O)N2CCOCC2)c1)N1CCc2ccccc21 do in these assays?
KCNQ1 inh: inactive; KCNQ1 act: inactive; Kir21 block: 1.93; KCNK9 inh: inactive; hERG protect: -6.0; KCNK3 inh: inactive; KCNK9 block conf: inactive; Kir2-1 spec: inactive; KCNK9 uninduced: inactive

What do the screens show for `O=C(O)c1ccc(/C=C/c2nc3sc4c(c3c(=O)[nH]2)CCC4)cc1`?
KCNQ1 inh: inactive; KCNQ1 act: inactive; Kir21 block: 1.5; KCNK9 inh: inactive; hERG protect: -15.9; KCNK3 inh: inactive

What do the screens show for `COC(=O)C1=C(C)N(Cc2ccccc2)C(=NCCc2cccnc2)N[C@H]1c1ccc(Br)cc1`?
KCNK3 inh: inactive

How did Cc1[nH]c(=O)nc(NN=Cc2ccc(Cl)cc2)c1C(=O)Nc1ccc(Cl)cc1 do in these assays?
KCNK3 inh: inactive

Results for O=C(NC(=S)N1CCN(c2ccc(O)cc2)CC1)c1cccs1 ?
KCNQ1 inh: inactive; KCNQ1 act: inactive; Kir21 block: -1.23; KCNK9 inh: inactive; hERG protect: -10.5; KCNK3 inh: inactive

How did COc1ccc(C2Nc3ccccc3C(=O)N2Cc2ccco2)cc1COc1ccccc1F (centres undefined) do in these assays?
KCNQ1 inh: inactive; KCNQ1 act: inactive; Kir21 block: -1.23; KCNK9 inh: -9.03*; hERG protect: -7.3; KCNK3 inh: inactive; KCNK9 block conf: 46.5%*; Kir2-1 spec: inactive; KCNK9 uninduced: 33.5%*

What do the screens show for `O=C1NN(c2ccc(F)c(Cl)c2)C(=O)/C1=C\c1cccc(OC(=O)c2cccs2)c1`?
KCNQ1 inh: inactive; KCNQ1 act: inactive; Kir21 block: -1.73; KCNK9 inh: inactive; hERG protect: -11.4; KCNK3 inh: inactive; KCNK9 block conf: inactive; Kir2-1 spec: inactive; KCNK9 uninduced: inactive

What do the screens show for `COc1ccc([C@H]2CC(=O)C=C(c3ccc(F)cc3OCc3ccccc3)C2)cc1OC`?
KCNK3 inh: inactive

What do the screens show for `CCN1/C(=C/c2ccc3ccccc3[n+]2CC)C=Cc2ccccc21`?
KCNQ1 inh: 13*; KCNQ1 act: inactive; Kir21 block: -12.9*; KCNK9 inh: -18.1*; hERG protect: -38.3; KCNK3 inh: -9.02*; KCNK9 block conf: 85.5%*; Kir2-1 spec: 94.0%*; KCNK9 uninduced: 59.0%*

What do the screens show for `CC(C)=CCc1c(O)ccc(C2COc3c(CC=C(C)C)c(O)cc(O)c3C2=O)c1O` (centres undefined)?
KCNQ1 inh: inactive; KCNQ1 act: inactive; Kir21 block: 0.37; KCNK9 inh: -23.8*; hERG protect: -17.6; KCNK3 inh: inactive; KCNK9 block conf: 65.5%*; Kir2-1 spec: inactive; KCNK9 uninduced: 27.5%*

What do the screens show for `O=C(CN1CCOCC1)Nc1ccc([N+](=O)[O-])cc1`?
KCNQ1 inh: inactive; KCNQ1 act: inactive; Kir21 block: 0.95; KCNK9 inh: inactive; hERG protect: -0.6; KCNK3 inh: inactive

Results for CCCCCCCCNc1nc(Cl)nc(NCc2ccco2)n1 ?
KCNQ1 inh: inactive; KCNQ1 act: inactive; Kir21 block: -0.2; KCNK9 inh: inactive; hERG protect: -7.1; KCNK3 inh: inactive

How did COc1ccc2c(c1)c(CC(=O)Nc1cc(C)ccc1C)c(C)n2C(=O)c1ccc(Cl)cc1 do in these assays?
KCNQ1 inh: inactive; KCNQ1 act: inactive; Kir21 block: -0.04; KCNK9 inh: inactive; hERG protect: -11.6; KCNK3 inh: inactive

High-throughput results (PubChem)
